Our source for the Activity and inhibition values is ChEMBL document CHEMBL2390908, “Mapping the Vif-A3G interaction using peptide arrays: a basis for anti-HIV lead peptides” (Bioorg Med Chem, 2013).

Calls of active or inactive are those of the source. The calls are words filed in the database; no cut-off is given here.

For data set [1], the system named is Human immunodeficiency virus 1. Briefly: Binding affinity to full length N-terminal His6-tagged HIV1 HXB2 Vif expressed in Escherichia coli MC-1061 after overnight incubation by chemiluminescence assay. An outline of the steps:
(§1)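 Immobilized peptide arrays blocked 4 h in 3.5% milk in 50 mM Tris-HCl pH 8, 150 mM NaCl, 1% Tween 20, then probed overnight at 4 °C with purified His-tagged protein in that buffer (full-length Vif 2 μM final; Vif CTD 7 μM final). Detection used anti-Vif mAb, HRP goat anti-mouse and chemiluminescence. Two experiments, duplicate arrays per slide.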

Data set [2] relates to Human immunodeficiency virus 1. Briefly: Binding affinity to N-terminal His6-tagged HIV1 HXB2 Vif CTD (141 to 192 amino acids) expressed in Escherichia coli MC-1061 after overnight incubation by chemiluminescence assay. The essentials:
as §1

Another data set concerns H9. As to the kind of experiment: Cytotoxicity against human H9 cells at 50 to 100 uM after 2 hrs. The note with it: h9, 2 h. The class given is cell-based.
In a further data set the test system is 293T. Briefly: Binding affinity to HIV1 Vif expressed in human 293T cells assessed as inhibition of A3G degradation at 100 uM after 24 hrs by Western blot analysis. Type of data set: cell-based. Particulars: Human immunodeficiency virus 1. The essentials:
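293T cells co-transfected by calcium phosphate with Myc/His6-tagged A3G and HVif vectors (empty pcDNA3.1 in place of Vif as control). Medium replaced 8 h post-transfection, peptides added at 100 μM for a further 24 h. Lysates immunoblotted with anti-Myc (A3G) and anti-Vif antibodies. A3G bands quantified densitometrically, with A3G intensity in the no-Vif control set to 100%.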

The subject of data set [3] is Human immunodeficiency virus 1. Briefly: Antiviral activity against HIV1 infected in human H9 cells assessed as inhibition of viral propagation at 50 to 100 uM incubated for 2 hrs prior to infection measured on day 7 to 9 by MAGI assay. The class given is functional, organism-based. The essentials:
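H9 cells, which express endogenous A3G, pretreated 2 h with peptides at 50 and 100 μM, then infected with wt HIV-1 HXBII at MOI 0.05. Media collected on days 5, 7 and 9 post-infection, and released-virus infectivity titered by MAGI assay.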

As for H-DGPRATMKIMNYDEF-OH, the result in data set [1] and in data set [2] was Active.

Take H-HQGCPFQPWDGLDEH-OH: in data set [1], the result was Active. Further, the result in data set [2] was inactive.

For H-YSQRELFEPWNNLPK-OH, the result in data set [1] and in data set [2] was Active.

As for H-NTVWLCYEVKTKGPS-OH, the outcome in data set [1] and in data set [2] was Active.

Consider H-MRFFHWFSKWRKLHR-OH, for which the result in data set [1] and in data set [2] was Active.

As for H-WVRGRHETYLCYEVE-OH, the Activity entry with H9 is recorded as “Non-toxic”. For the same substance, the result in data set [1] and in data set [2] was Active. Moreover, the inhibition result (with 293T; in data set [3]) was “Active” in each case.

As to H-LDVIPFWKLDLDQDY-OH, the Activity result with H9 is “Non-toxic”. Also, the result in data set [1] and in data set [2] was Active. In addition, in the data set on 293T, the inhibition entry was “Active”. Moreover, in data set [3], the inhibition result is “inactive”.

In the case of H-AGAKISIMTYSEFKH-OH, the outcome in data set [1] was Active. For the same substance, the outcome in data set [2] was inactive.

In the case of H-TFLAEDPKVTLTIFV-OH, the outcome in data set [1] and in data set [2] was Active.

On to H-QEMAKFISKNKHVSL-OH, for which the result in data set [1] and in data set [2] was Active.
